Compounds with a hit are over-represented: about 2.8% of the library has one in this group of screens.
NPY-Y2 antag: blocks the human neuropeptide Y Y2 receptor; NPY-Y2 expressing cells, antagonist mode; inhibition, % at 2.7 µM; 0.99% of 140,000 active; in the data active means inhibition above about 17%;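 further: 0% = vehicle with agonist challenge and 100% = reference antagonist with challenge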
NPY1 pot ag: human NPY-Y1 potentiation or agonism, primary screen | activation, % at 3.6 µM | P25929 | NPY-Y1 expressing cells, potentiator/agonist activation | 0.37% of 220,000 active | AID 1304; in the data active means activation above about 33%, passing the limit was not always enough;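 further: cells stimulated with NPY at EC10 then isoproterenol at EC100; 0% = low agonist plus stimulus and 100% = saturating agonist plus stimulus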
Target sequence (P25929 whole entry, looked up): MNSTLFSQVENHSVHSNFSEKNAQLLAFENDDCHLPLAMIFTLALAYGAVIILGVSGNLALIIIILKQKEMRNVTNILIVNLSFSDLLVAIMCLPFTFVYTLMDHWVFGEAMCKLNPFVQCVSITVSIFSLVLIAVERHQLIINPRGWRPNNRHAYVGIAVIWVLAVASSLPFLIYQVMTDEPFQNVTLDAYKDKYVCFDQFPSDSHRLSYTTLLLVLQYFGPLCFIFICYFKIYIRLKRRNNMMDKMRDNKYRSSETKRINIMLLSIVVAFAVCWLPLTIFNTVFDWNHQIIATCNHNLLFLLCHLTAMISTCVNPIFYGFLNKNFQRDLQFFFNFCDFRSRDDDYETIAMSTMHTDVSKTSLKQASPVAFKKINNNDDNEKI
NPY Y1 blocker: NPY-Y1 (human) receptor antagonism; P25929; HEK293-CNG Y1 cells, membrane potential fluorescence; NPY at EC95, then isoproterenol; inhibition, % at 3.6 µM; 1% of 200,000 active; AID 1040;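 active means inhibition above the campaign mean inhibition of all tested compounds plus 3 SD, cut at about 20% in these data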;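 further: 0% = DMSO wells given NPY plus isoproterenol and 100% = isoproterenol alone without NPY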
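Material: HEK293 cells with Y1 receptor plus CNG channel; times: compound incubation 1 h at room temperature, readout 45 min post-stimulation; signal: fluorescence, membrane potential probe; read-out basis: fluorescence ratio normalized to % inhibition between controls; benchmarks: full-block control isoproterenol-only wells, zero-block control NPY plus isoproterenol wells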
EP2 modulator: EP2 receptor (human) modulation; P43116; EP2-expressing cells, cAMP HTRF FRET, PGE2 co-stimulation; induction, % at 25 µM; 0.83% of 260,000 active; AID 940;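 active means compounds whose cAMP rise, as percent of the full-agonist control response, exceeds 60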;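 further: rat C6 glioma line stably carrying human EP2 under a CMV promoter; the protocol text gives 20 µM as final concentration; 100% = response of wells given 1 µM PGE2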
Target sequence (P43116 whole entry, looked up): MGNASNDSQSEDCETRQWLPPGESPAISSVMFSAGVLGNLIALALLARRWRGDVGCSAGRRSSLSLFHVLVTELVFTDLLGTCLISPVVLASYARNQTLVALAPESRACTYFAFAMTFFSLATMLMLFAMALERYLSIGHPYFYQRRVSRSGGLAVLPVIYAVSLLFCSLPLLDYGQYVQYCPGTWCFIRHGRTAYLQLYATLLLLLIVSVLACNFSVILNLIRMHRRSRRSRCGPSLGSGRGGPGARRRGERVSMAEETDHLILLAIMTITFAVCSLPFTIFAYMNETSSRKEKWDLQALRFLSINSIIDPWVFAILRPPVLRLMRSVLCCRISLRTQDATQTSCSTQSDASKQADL
PGE2 EP2 inh: blocks the human prostaglandin E2 receptor EP2 | 0.52% of 260,000 active | P43116 | AID 1422 | C6 glioma cells expressing human EP2, cAMP TR-FRET; cells stimulated with saturating PGE2 | inhibition, % at 25 µM;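 active means percent inhibition above 40 after rounding to a whole number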;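 further: rat C6 glioma host cells with rolipram phosphodiesterase inhibitor present; the protocol text gives 20 µM as final concentration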
NPY-Y2 PAM-ag: human NPY-Y2 potentiation or agonism, primary screen; 0.45% of 220,000 active; cells expressing NPY-Y2, potentiator/agonist read-out; activation, % at 3.6 µM; in the data active means activation above about 27%;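 further: cells stimulated with NPY near EC25 plus isoproterenol at EC100; 0% = vehicle plus submaximal agonist and 100% = vehicle plus saturating agonist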
An asterisk follows results filed as active; nt = no result given; ! = repeats disagree.

SMILES	NPY-Y2 antag	NPY1 pot ag	NPY Y1 blocker	EP2 modulator	PGE2 EP2 inh	NPY-Y2 PAM-ag
Cc1ccc(C)c(OCC(O)CN2CCC(C)CC2)c1C (centres undefined)	4.6	-4.4	4.6	20.8	10.0	-3.4
COC(=O)c1c(CSc2ccc(C)c(C)c2)noc1C(=O)NCc1ccc(OC)cc1	21.6*	-14.9	23.0*	18.8	14.6	-34.7
COc1ccc(S(=O)(=O)N2CCSC2)cc1C	2.6	6.5	-2.4	6.0	7.7	9.1
Cn1nnc2c[n+](CC(=O)c3ccc4ccccc4c3)cc(Br)c21	nt	47.2*	nt	22.2	10.6	57.0*
Nc1ccccc1N=c1ssnc1Cl	nt	12.6	-0.2	-13.2	8.2	-1.7
COc1ccccc1CN(Cc1cc2cccc(C)c2[nH]c1=O)C(c1nnnn1C(C)(C)C)C(C)C (centres undefined)	nt	nt	nt	87.6*	12.1	nt
COc1ccc(N2CCN(C(c3cc(OC)c(OC)c(OC)c3)c3nnnn3C(C)(C)C)CC2)cc1 (centres undefined)	nt	nt	nt	-25.6	9.4	nt
O=C(O)c1ccccc1-c1ccccc1C(=O)Nc1ccc2c(c1)Cc1cc(F)ccc1-2	nt	nt	nt	6.8	43.3*	nt
COc1cccc(C(NC(=O)N2CCCC2)c2nccn2C)c1OC (centres undefined)	nt	nt	nt	-40.1	nt	nt
CCC(c1nnnn1Cc1ccco1)N(Cc1cc2cc(OC)ccc2[nH]c1=O)CC1CCCO1 (centres undefined)	nt	nt	nt	0.8	1.8	nt
O=C(CN1CCCC1)Nc1ccccc1C(=O)c1ccccc1	nt	-0.8	nt	2.7	5.8	8.4
C=CCc1ccccc1OCC(O)CN(C(C)C)C(C)C (centres undefined)	5.4	102.7*	-18.5	-5.4	15.4	96.6*
CC1(C)N([O-])c2cc([N+](=O)[O-])ccc2[N+]1=O	nt	10.4	nt	-44.9	86.8*	-1.4
Cn1ccnc1C1(O)CCN(CC(=O)N2CCCc3ccccc32)CC1	nt	nt	nt	4.2	nt	nt
COC(=O)c1ccc(-c2ccco2)n1Cc1cc(C)ccc1C	4.8	12.7	3.0	62.3*	5.9	6.7
CSc1ccc(Cl)c(C(=O)NCCOc2ccccc2)c1	4.5	-8.2	-0.6	-21.4	16.2	7.3
O=C(O)CSc1cc(C(=O)c2ccccc2O)cn2c(=O)c3c(-c4ccccc4)csc3nc12	nt	3.1	2.7	61.3*	7.9	-9.6
COC(=O)c1ccccc1NC(=O)CSc1nc(-c2ccco2)cc(C(F)(F)F)n1	11.8	21.1	-0.2	65.0*!	5.7	-3.5
CCOC(=O)C1=C(C)N(C)C(C)=C(C(=O)OCC)C1c1ccc(C(=O)OC)cc1	24.8*	-15.1	35.1*	33.3	7.9	-13.3
Cc1ccn(CCCNC(=O)Cn2nc(C)n3c(cc4sccc43)c2=O)n1	nt	nt	nt	-0.9	nt	nt
COc1ccc(Nc2nc(N)c([N+](=O)[O-])c(NCCO)n2)cc1	nt	20.2	nt	-1.7	5.3	24.2
Cc1ccccc1CSc1nnc(-c2ccco2)n1Cc1ccco1	13.6	-10.0	10.1	41.7	7.6	1.1
CCCn1c(=O)c(C(=O)Nc2ncc(C)s2)c(O)c2ccccc21	nt	nt	nt	-1.6	11.2	nt
COCCN=C1Sc2nc3cc4c(cc3cc2CN1CCc1ccccc1)OCO4	nt	nt	nt	55.0	9.7	nt
O=c1[nH]cnc2c1sc1nc3c(c(-c4ccc(Cl)cc4)c12)CCC3	3.0	17.9	-1.3	60.8*	9.8	-18.9
SMILES	NPY-Y2 antag	NPY1 pot ag	NPY Y1 blocker	EP2 modulator	PGE2 EP2 inh	NPY-Y2 PAM-ag
COC(=O)CNc1n[nH]c(=S)[nH]c1=O	1.2	-2.5	-0.8	14.9	86.3*	4.0
CC(NC(=O)c1cc(-c2ccc3c(c2)OCO3)nc2ccccc12)C(C)(C)C (centres undefined)	151.0*	-455.8	146.8*	-12.0	7.0	-118.9
CCCSC(=O)N(CC)CC(=O)Nc1c(CC)cccc1CC	19.8*	-22.9	18.5	27.6	7.2	-23.7
CCC1CCCCN1S(=O)(=O)c1ccc(NC(=O)Cn2nc(-c3ccccc3F)ccc2=O)cc1 (centres undefined)	nt	nt	nt	-44.2	8.1	nt
c1ccc(OCCOCCN2CCN(C(c3ccccc3)c3ccccc3)CC2)cc1	11.2	-7.8	16.0	61.4*	6.8	-11.2
O=C1C2C3c4ccccc4C(c4ccccc43)[C@@H]2C(=O)N1c1ccccn1 (some centres undefined)	nt	19.3	nt	0.8	9.2	-7.4
COc1ccc(C2(C(=O)N3CCC[C@@H]3Cn3nc(-c4cccs4)ccc3=O)CC2)cc1	nt	nt	nt	-18.2	9.9	nt
COCCn1c(=N)c(C(=O)NCCc2ccccc2)cc2c(=O)n3cc(C)ccc3nc21	nt	nt	nt	-25.9	10.7	nt
COc1ccc(CNC(=O)C(C#N)c2nc3ccccc3nc2N2CCN(C)CC2)cc1 (centres undefined)	17.7*	-16.5	11.0	-27.1	10.1	-13.4
COC(=O)c1cccc(NC(=O)CSc2nc(C)cc(C)n2)c1	nt	nt	nt	-54.9	6.2	nt
CCOC(=O)COc1ccc2c3c(c(=O)oc2c1C)CCC3	4.3	-31.6	4.4	-0.2	9.4	-0.1
O=C(COc1ccccc1Cl)Nc1ccc2c(c1)OCCO2	7.1	12.6	6.7	63.9*	18.4	10.2
Fc1cccc(Cc2noc(CN3CCCN(C4Cc5ccccc5C4)CC3)n2)c1	nt	-0.9	21.5*	-39.9	10.4	-7.1
Cc1cc(C)n(C(=O)c2ccc(Cl)c(F)c2F)n1	nt	5.2	4.6	32.5	6.5	0.5
C=CCn1c2cc(C)sc2c2cnn(Cc3ccccc3F)c(=O)c21	nt	nt	nt	63.4*	nt	nt
CCn1nc(C)c(Br)c1C(=O)Sc1ccccc1Cl	nt	0.6	nt	68.3*	9.5	-24.0
CCOC(=O)C(=CNc1ccccc1Cl)C(=O)OCC	nt	10.8	nt	19.5	8.8	9.2
CCSC(=O)N(CC)CC(=O)Nc1c(CC)cccc1CC	19.6*	-20.9	15.9	13.0	14.1	-4.0
CN(C)CCC(=O)[C@]1(O)CC[C@@H]2[C@H]3CC=C4C[C@@H](O)CC[C@]4(C)[C@@H]3CC[C@]21C	nt	nt	nt	-49.0	64.9*	nt
CCOC(=O)C(=CNc1cc(C)ccc1-n1cccc1)C(=O)OCC	nt	21.8	nt	64.7*	3.8	0.1
O=C(Nc1nnc(-c2ccccc2)o1)c1nc2ccccc2s1	nt	nt	nt	-14.4	45.1*	nt
Cc1ccccc1NC(=O)C1CCCN1S(=O)(=O)c1cccc2cccnc12 (centres undefined)	2.2	8.8	5.2	-15.2	13.9	3.9
O=C(NC1CCCCCCC1)C1CCCN(S(=O)(=O)c2cnc[nH]2)C1 (centres undefined)	0.3	4.7	1.5	2.1	12.8	41.8*
CCC(c1nnnn1C1CCCC1)N(Cc1ccco1)Cc1cc2cccc(C)c2[nH]c1=O (centres undefined)	nt	nt	nt	64.0*	7.0	nt
Cc1cc(C)n2nc(C(=O)NC3(c4cccc(F)c4)CCCC3)cc2n1	nt	nt	nt	-313.6	1.5	nt
Cc1ccccc1Nc1c(-c2ccncc2)nc2ccc(Cl)cn12	nt	54.1*	-6.0	17.4	6.8	44.8*
CCOc1ccccc1OCCN1CCC(Cc2ccccc2)CC1	17.2*	-28.5	26.4*	-34.3	10.3	-10.2
Cc1c[nH]c2cccc(OCC(O)CNC(C)(C)C)c12 (centres undefined)	0.4	108.8*	-18.3	-21.2	11.2	104.0*
N=c1n(Cc2ccccc2)c2ccccc2n1CC(O)COc1ccccc1 (centres undefined)	43.5*	-28.8	41.1*	-9.0	4.9	-33.2
